One assay deals with Human alphaherpesvirus 1. Kind of assay: Antiviral activity against HSV1 in african green monkey Vero cells assessed as virus-induced cytopathic effect after 3 days by MTT assay. The class given is functional, organism-based. To be noted: Human alphaherpesvirus 1, Vero, 72 h. The gist of the method: (§1)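 Vero cells seeded at 3 × 10³/well and grown 3-4 days to a confluent monolayer, washed, then infected with virus diluted in DME plus 2% FBS at a dose equal to 50% cell culture inhibitory dose (CCID50) for 60 min at 37 °C. Inoculum removed; medium with graded sample concentrations (below 300 µg/mL) added in duplicate; 3 days at 37 °C, 5% CO2. MTT read-out; EC50 = concentration inhibiting virus-induced CPE by 50%.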
For orientation: Damage to the host cells serves as the signal in cytopathic effect assays.

For another assay, the system named is Human alphaherpesvirus 2. The assay can be described thus: Antiviral activity against HSV2 in african green monkey Vero cells assessed as virus-induced cytopathic effect after 3 days by MTT assay. The assay is classed as functional, organism-based. Particulars: for EC50: Human alphaherpesvirus 2, Vero, 72 h. A digest of the protocol: as §1

Values after ≈ are worked out from the molar mass of the structure shown. Active and inactive are the calls of the source. The rule behind the calls is not given here.

Turning to `C=C(C)[C@H](CC=C(C)C)Cc1c(O)cc(OC)c(C(=O)/C=C/c2ccc(O)cc2O)c1O` [KURAIDIN], the concentration giving a half-maximal response (EC50) in the assay with Human alphaherpesvirus 1 is more than 300 µg/mL. Further, the result in the assay with Human alphaherpesvirus 2 was inactive.
Regarding `C=C(C)[C@H](CCC(C)(C)O)Cc1c(O)cc(OC)c2c1O[C@H](c1ccc(O)cc1O)CC2=O` [KURARINOL], the concentration for a half-maximal effect (EC50) in the assay with Human alphaherpesvirus 1 worked out at 60 µg/mL (≈ 131 µM); with Human alphaherpesvirus 2, 44 µg/mL (≈ 96.4 µM).
The like results for `C=C(C)[C@H](CCC(C)(C)O)Cc1c(O)cc(OC)c2c1O[C@H](c1ccc(O)cc1O)[C@@H](O)C2=O` [KUSHENOL H] were, in that order, more than 300 µg/mL and 162 µg/mL (≈ 343 µM).
Turning to `C=C(C)[C@H](CCC(C)(C)O)Cc1c(O)cc(OC)c2c1O[C@H](c1ccc(O)cc1O)[C@H](O)C2=O` [KUSHENOL K], the EC50 is more than 300 µg/mL with Human alphaherpesvirus 1 and 147 µg/mL (≈ 311 µM) in the assay with Human alphaherpesvirus 2.
On to `COc1cc(O)c(CC=C(C)C)c2oc(-c3ccc(O)cc3)c(O)c(=O)c12` [SOPHOFLAVESCENOL], for which the EC50 with Human alphaherpesvirus 1 was more than 300 µg/mL. Besides, in the assay on Human alphaherpesvirus 2, the outcome was inactive.
On to `OC[C@H]1O[C@@H](Oc2ccc3c(c2)OC[C@H]2c4cc5c(cc4O[C@@H]32)OCO5)[C@H](O)[C@@H](O)[C@@H]1O` [TRIFOLIRHIZIN], for which the EC50 with Human alphaherpesvirus 1 is more than 300 µg/mL. The result in the assay with Human alphaherpesvirus 2 was inactive.

Broadly, the EC50 is the concentration giving half of the maximal effect.
